This is a sample that favours compounds with a hit; in the whole collection about 2.4% have one here.
TPT1 inh: C. albicans TPT1 enzyme inhibition; recombinant caTPT1, FP RNA substrate dephosphorylation; inhibition, % at 5 µM; 0.81% of 300,000 active; AID 1962;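 active = inhibition above the mean of all tested compounds plus 3 SD, set per screening campaign, cut at about 24% in these data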
CSN deneddyl inh: inhibitors of human CSN-mediated cullin deneddylation. Purified CSN, SCF-Nedd8-OG deneddylation, fluorescence polarization. Q92905. 0.38% of 360,000 active. inhibition, % at 12.5 µM;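 active = pattern-corrected inhibition above about 35%, with an unprinted fluorescence ratio check between 0.5 and 1.5, limit read from the data, passing the limit was not always enough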
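Test system: purified human Csn5 enzyme expressed in HEK293T cells. Amount: 0.24 nM enzyme. Reagent: SCFSkp2-Nedd8OG substrate at 10 nM final. Schedule: 90 min incubation of compound, enzyme and substrate at room temperature. Detection: fluorescence polarization. Read-out: % inhibition of substrate cleavage by Csn5.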
HNF4A DNA FP: change in binding of human HNF4 alpha to DNA. AID 1224865. HNF4a-FITC DNA binding, fluorescence polarization, 1 h. P41235. 0.3% of 360,000 active. activity change, % at 10 µM; in the data active = activity change above about 30%, passing the limit was not always enough
Neddyl block: inhibitors of human cullin neddylation | TR-FRET cullin neddylation, biochemical | inhibition, % at 25 µM | 0.58% of 360,000 active; in the data active = inhibition above about 36%
Rpn11 block: blocks the human proteasome subunit Rpn11. O00487. human 26S proteasome, Ub4-pepOG fluorescence polarization; 20S core pre-blocked with epoxomicin. inhibition, % at 20 µM. 0.59% of 360,000 active;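 active = inhibition at 20 µM, scaled to each plate's controls, above about 33%, limit read from the data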
Rin1 Abl inh: human Rin1-Abl interaction inhibition | 0.4% of 360,000 active | inhibition, % at 7.35 µM | TR-FRET Rin1/Abl binding, biochemical | P00519+Q13671 | AID 588664; in the data active = inhibition above about 5%, passing the limit was not always enough
Rpn11 inh conf: Rpn11 inhibition confirmation, single concentration; shares compounds with Rpn11 block; purified human 26S proteasome, Ub4-pepOG fluorescence polarization; proteasome pretreated with epoxomicin; inhibition, % at 20 µM; 29% of 1,900 active; AID 602318
MMP-2 counter: MMP-2 (human) inhibition counter-screen. shares compounds with Rpn11 block. recombinant MMP-2, FRET peptide cleavage fluorescence. inhibition, % at 20 µM. 4% of 1,900 active. AID 602330;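 note: human MMP-2 activated beforehand with APMA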
Target sequence (P08253 whole entry, looked up): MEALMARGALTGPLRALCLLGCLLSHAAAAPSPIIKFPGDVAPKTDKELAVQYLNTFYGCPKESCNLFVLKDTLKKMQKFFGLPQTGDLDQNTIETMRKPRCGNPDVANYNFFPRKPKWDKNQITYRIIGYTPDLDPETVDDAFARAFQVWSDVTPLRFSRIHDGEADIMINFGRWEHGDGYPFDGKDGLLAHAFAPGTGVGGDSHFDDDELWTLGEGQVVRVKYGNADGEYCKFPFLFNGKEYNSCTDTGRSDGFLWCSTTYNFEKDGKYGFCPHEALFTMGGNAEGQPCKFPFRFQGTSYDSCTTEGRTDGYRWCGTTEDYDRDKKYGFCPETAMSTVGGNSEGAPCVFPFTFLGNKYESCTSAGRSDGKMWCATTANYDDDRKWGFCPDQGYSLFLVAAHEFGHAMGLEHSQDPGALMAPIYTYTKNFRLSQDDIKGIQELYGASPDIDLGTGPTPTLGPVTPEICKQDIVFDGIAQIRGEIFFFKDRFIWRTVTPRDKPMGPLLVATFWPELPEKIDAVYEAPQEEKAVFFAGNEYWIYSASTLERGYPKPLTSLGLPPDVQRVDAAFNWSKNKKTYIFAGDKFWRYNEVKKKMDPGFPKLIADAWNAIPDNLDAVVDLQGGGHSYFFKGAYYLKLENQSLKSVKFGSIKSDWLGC
Thrombin inh: blocks bovine thrombin, flagging nonselective RPN11 hits. shares compounds with Rpn11 block. bovine thrombin cleavage of Ub4-pepOG, fluorescence polarization. inhibition, % at 20 µM. 13% of 1,900 active;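 active = mean inhibition at least 40% at 20 µM, or signal 3 deviations below plate average, so some actives read negative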
A number is an active result; n = inactive; x = no result given; + = active, no number. Cut-off read from the data, not from the text of the source, unless noted: active = inhibition above about 40%; inactive = the rest.

SMILES	TPT1 inh	CSN deneddyl inh	HNF4A DNA FP	Neddyl block	Rpn11 block	Rin1 Abl inh	Rpn11 inh conf	MMP-2 counter	Thrombin inh
O=C(Nc1ccc(F)cc1)Nc1nnc(-c2ccncc2)s1	n	n	n	n	65.5	n	41.3	n	n
O=C(c1cnn2c(C(F)F)cc(-c3ccccc3)nc12)N1CCCCC1c1cccnc1 (stereo not drawn)	n	n	n	n	n	n	x	x	x
O=S1(=O)CC(N2CCN(CC3CC3)CC2)CN1CCc1ccccc1 (stereo not drawn)	x	n	n	n	n	n	x	x	x
CC(=O)Oc1ccc(/C=N\NC(=O)c2cc3c(ccc4ccccc43)o2)cc1	n	n	n	n	129.1	n	55.5	n	n
COC(=O)C1=C(O)/C(=C\c2ccc(O)c(OC)c2)N=C1C	n	n	n	n	60	n	n	n	n
COc1ccc(C(=O)Nc2cc3c4c(c2)CC(=O)N4CCC3)cc1	n	n	n	n	n	n	x	x	x
NC(=O)c1ccccc1NS(=O)(=O)c1ccc2c(c1)OCCO2	n	n	n	x	n	n	x	x	x
COC(=O)C1=C(C)NC(=O)/C1=C\c1cc(C)n(-c2c(C)cccc2C)c1C	n	n	n	n	58	n	n	n	n
Cc1cc(C)c2nc(/N=C(\N)NC(=O)Nc3ccccc3)nc(C)c2c1	n	n	n	n	47	n	n	n	n
CCC(CC)c1nc2cc(OC)c(OC)cc2c(=O)o1	n	n	n	n	+	n	n	n	n
COc1cc(CCCN2CCNC[C@@H]2Cc2ccc(O)cc2)cc(OC)c1OC	n	n	n	n	n	n	x	x	x
COCCn1c(C)cc(C(=O)CN2C(=O)C(=O)N(CCC3=CCCCC3)C2=O)c1C	x	n	n	n	n	n	x	x	x
Cc1ccn2c(=O)nc(SCC(=O)NC3CCCC3)nc2c1	n	n	n	n	n	n	x	x	x
N#Cc1ccc(-c2ccc(OCC(=O)NCC(=O)Nc3ccc(F)c(F)c3F)cc2)cc1	n	n	n	n	144	n	97	n	n
O=C1NC(=S)S/C1=C\c1cc2ccccc2nc1N1CCCCC1	n	n	n	n	54	n	74	n	46
COc1ccc(/C=N/NC(=O)c2ccc(CN3C(=O)c4cccc5cccc3c45)cc2)cc1O	n	n	n	x	n	n	x	x	x
CCOc1ccc2nc(SCC(=O)N3c4ccccc4Sc4ccccc43)c(C#N)cc2c1	n	n	n	n	59.3	n	n	n	n
Cc1ccccc1Sc1ccc(N)cn1	n	n	72	n	60	n	n	n	n
Cc1ccc(Cl)cc1NC(=O)c1cnn2c1NC(c1ccco1)CC2C(F)(F)F (stereo not drawn)	n	n	n	n	40	n	n	n	n
CCOc1nc2cnccc2n(CC(=O)Nc2ccccc2C(=O)OC)c1=O	n	n	n	n	70	n	n	n	n
Cc1ccc(C2C(/C=C3/SC(=S)NC3=O)=C(c3cccs3)Oc3ccccc32)cc1 (stereo not drawn)	n	n	n	n	48.7	n	45.4	41.2	n
c1cc(C2CCCCC2)ccc1Oc1nc(N2CCOCC2)nc(N2CCOCC2)n1	n	n	n	n	131	n	n	n	n
CCc1ccc(N=Nc2ccc(O)c3[nH]cnc23)cc1	x	n	42	n	42	n	n	n	n
COc1ccc(-n2nc(C(=O)NCC(=O)Nc3ccccn3)c3ccccc3c2=O)cc1Cl	x	n	n	n	102	n	n	n	n
CCOC(=O)N1CCN(C(=O)/C=C/c2c(C)nn(-c3ccc(F)cc3)c2Cl)CC1	x	n	n	n	n	n	x	x	x
SMILES	TPT1 inh	CSN deneddyl inh	HNF4A DNA FP	Neddyl block	Rpn11 block	Rin1 Abl inh	Rpn11 inh conf	MMP-2 counter	Thrombin inh
CC(C)=CC(=O)OCC(=O)Nc1cc(C)cc(C)c1	n	n	n	n	n	n	x	x	x
CCN1CCc2nc(NC(=O)C(c3ccccc3)c3ccccc3)sc2C1	n	n	n	n	43.3	n	n	n	n
CC(=O)c1cccc(NC(=O)CCc2nnc3ccc(NCc4ccc5c(c4)OCO5)nn23)c1	n	n	n	n	n	n	x	x	x
COc1ccccc1-c1c(C#N)c(N)nc2c1CCc1ccccc1-2	n	n	n	x	n	n	x	x	x
O=C(N/N=C/c1ccc(Cl)cc1Cl)c1ccc2nc[nH]c2c1	n	n	n	n	62	n	63	n	n
Cc1ccc(-c2c(C)c(-c3ccc(F)cc3)nc(N)c2C#N)o1	n	n	n	x	42	n	n	n	n
CCOc1ccc(N(CC(=O)NC2CCCCC2)C(=O)CCC(=O)Nc2nc(C)cs2)cc1	n	n	n	n	130.3	n	n	n	n
Cc1occc1-c1nnc(SCC(=O)NCCc2ccccc2)n1Cc1ccccc1	n	n	n	n	85.4	n	n	n	n
COc1ccc(C(=O)Nc2ccc(C(=O)Nc3cccnc3)cc2)cc1	n	n	n	n	106	n	n	n	n
CC1(C(=O)NS(=O)(=O)c2cccc(OC(F)F)c2)CCN1C(=O)Cc1ccsc1 (stereo not drawn)	x	n	n	n	n	n	x	x	x
COC(=O)c1ccc2c(c1)NC(=O)C(N(CC(C)C)CC(C)C)S2 (stereo not drawn)	n	n	46.8	n	47.6	n	n	n	n
CCN1CCN(CC(=O)Nc2ccc(S(=O)(=O)N3C(C)CCCC3C)cc2)CC1 (stereo not drawn)	n	n	n	n	n	n	x	x	x
CCOC(=O)N1CCN(CC(=O)Nc2cccc(Br)c2)CC1	n	n	n	n	n	n	x	x	x
O=c1c2c(nc3cc(-c4ccccc4Cl)[nH]n13)CCS2	n	81	n	x	56	n	n	n	n
CCCCCCSc1ccc(-c2nc3ccc(Cl)cn3c2NCCCC)cc1OC	x	n	n	x	35.7	n	n	n	n
CCOC(=O)c1ccccc1NC(=O)C1CSC2(C)CCC(=O)N12 (stereo not drawn)	n	n	n	n	n	n	x	x	x
CN(C)CCN(C(=O)/C=C/c1cccs1)c1nc2c(F)cc(F)cc2s1	n	n	n	n	73	n	n	n	n
O=C(Nc1ccc(Cl)c(C(F)(F)F)c1)C1CCCN(S(=O)(=O)c2cnc[nH]2)C1 (stereo not drawn)	n	n	n	n	n	n	x	x	x
CC1(C(=O)Nc2cccc3c2CCCC3)CCN1C(=O)c1cccc(F)c1 (stereo not drawn)	x	n	n	n	n	n	x	x	x
CC(C)Cn1c(SCC(=O)NCc2ccc(Cl)cc2)nnc1-c1cccc(S(=O)(=O)N2CCOCC2)c1	n	n	n	n	n	n	x	x	x
COc1ccc(/C=C(\NC(=O)c2ccccc2)C(=O)NC2CCS(=O)(=O)C2)cc1 (stereo not drawn)	n	n	n	n	n	n	x	x	x
Cc1cc(N(C)C)ccc1N=Nc1ccc(N)cc1	n	n	n	n	47.8	n	n	n	n

Screening results: PubChem BioAssay, several laboratories
